Calls of active or inactive are those of the source. No cut-off for these calls is given here.
Assays:
Mus musculus [1] = assay: Anticonvulsant activity in mice(induced by maximal electroshock )after 2 hr of administration, for Phase-II screening; type: functional
Method in brief: (§1)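 Phase II quantitative evaluation in mice by the NINCDS program. Dosing was ip as suspensions in 0.5% methylcellulose or 30% polyethylene glycol 400. ED50 (MES or subcutaneous Metrazol) or TD50 (rotorod) in mg/kg was derived with 95% confidence intervals, measured at the stated time after administration.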

Mus musculus [2] = assay: Anticonvulsant activity in mice, (induced by subcutaneous administration of Metrazol.) after 2 hr of administration, for Phase-II screening; Inactive; type: functional, organism-based; method in brief: as §1
[3] = molecular target: Sodium channel alpha subunits; brain (Types I, II, III) (Rattus norvegicus, UniProt P04775+P04774+P08104); assay: In vitro inhibition of [3H]-BTX-B binding to sodium channels in rat brain synapto-neurosomes; type: tissue-based
Method in brief: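 Rat cerebral cortex synaptoneurosomes were prepared by glass-glass homogenization in choline chloride/HEPES/glucose/MgSO4/KCl buffer, then spun at 1000g for 15 min at 4 °C. Incubation was 40 min at 25 °C with 10 nM [3H]BTX-B, 50 µg/mL scorpion venom, about 980 µg protein and varying compound concentrations (final MeOH <1%). Bound label was collected by filtration and scintillation counting. Nonspecific binding was taken with 250 µM veratridine. IC50 is the concentration giving 50% inhibition of specific binding.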

Mus musculus [4] = assay: Rotarod toxicity test in Phase-I screening was determined; active at 100 mg/kg; type: organism-based; set-up: dose 100 mg/kg; conditions: in vivo
Method in brief: (§2)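 Phase I qualitative screen run by the NINCDS Anticonvulsant Drug Development Program. Mice (1-4 per group) received 30, 100 or 300 mg/kg ip as suspensions in 30% polyethylene glycol 400 unless otherwise noted. Testing was 30 min after dosing in the MES, subcutaneous Metrazol or rotorod toxicity model.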

[5] = Rotarod toxicity test for the compound in Phase-II screening was determined; type: organism-based; conditions: mouse, in vivo
Mus musculus [6] = assay: Anticonvulsant activity in mice, induced by subcutaneous administration of Metrazol for Phase-I screening; active at 100 mg/kg; type: functional, organism-based; set-up: dose 100 mg/kg; method in brief: as §2
Mus musculus [7] = assay: Anticonvulsant activity in mice, (induced by subcutaneous administration of Metrazol) after 0.25 hr of administration, for Phase-II screening; type: functional; conditions: sc; method in brief: as §1
Mus musculus [8] = assay: Anticonvulsant activity in mice, induced by maximal electroshock for Phase-I screening; active at 100 mg/kg; type: functional, organism-based; set-up: dose 100 mg/kg; method in brief: as §2
Mus musculus [9] = assay: Anticonvulsant activity in mice(induced by maximal electroshock) after 0.25 hr of administration, for Phase-II screening; type: functional; method in brief: as §1
Mus musculus [10] = assay: Anticonvulsant activity in mice(induced by maximal electroshock )after 0.25 hr of administration, for Phase-II screening; type: functional; method in brief: as §1
Mus musculus [11] = assay: Anticonvulsant activity in mice, induced by maximal electroshock for Phase-I screening; Active at 100 mg/kg; type: functional, organism-based; set-up: dose 100 mg/kg; method in brief: as §2
Mus musculus [12] = assay: Anticonvulsant activity in mice, (induced by subcutaneous administration of Metrazol.) after 0.25 hr of administration, for Phase-II screening; type: functional; conditions: sc; method in brief: as §1
Mus musculus [13] = assay: Anticonvulsant activity in mice, induced by subcutaneous administration of Metrazol for Phase-I screening; Active at 300 mg/kg; type: functional, organism-based; set-up: dose 300 mg/kg; method in brief: as §2
Mus musculus [14] = assay: Rotarod toxicity test in Phase-I screening was determined; Active at 300 mg/kg; type: organism-based; set-up: dose 300 mg/kg; conditions: in vivo; method in brief: as §2
Mus musculus [15] = assay: Anticonvulsant activity in mice, induced by subcutaneous administration of Metrazol for Phase-I screening; Active at 100 mg/kg; type: functional, organism-based; set-up: dose 100 mg/kg; method in brief: as §2
Mus musculus [16] = assay: Rotarod toxicity test in Phase-I screening was determined; Inactive up to 300 mg/kg; type: organism-based; set-up: dose 300 mg/kg; conditions: in vivo; method in brief: as §2
Mus musculus [17] = assay: Anticonvulsant activity in mice, induced by maximal electroshock for Phase-I screening; Inactive up to 300 mg/kg; type: functional, organism-based; set-up: dose 300 mg/kg
Method in brief: (§3)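 NINCDS Anticonvulsant Drug Development Program qualitative phase I screen in mice (1-4 per dose) at 30, 100 and 300 mg/kg, given ip as suspensions in 30% PEG 400 (some in 0.5% methylcellulose). Challenge 30 min post-dose with maximal electroshock or subcutaneous Metrazol.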

Mus musculus [18] = assay: Anticonvulsant activity in mice, induced by subcutaneous administration of Metrazol for Phase-I screening; Inactive up to 300 mg/kg; type: functional, organism-based; set-up: dose 300 mg/kg; method in brief: as §3
Mus musculus [19] = assay: Anticonvulsant activity in mice, induced by subcutaneous administration of Metrazol for Phase-I screening; Active at 30 mg/kg; type: functional, organism-based; set-up: dose 30 mg/kg; method in brief: as §2
Mus musculus [20] = assay: Anticonvulsant activity in mice, (induced by subcutaneous administration of Metrazol.) after 0.5 hr of administration, for Phase-II screening; type: functional; conditions: sc; method in brief: as §1
Mus musculus [21] = assay: Anticonvulsant activity in mice (induced by maximal electroshock )after 0.5 hr of administration, for Phase-II screening; type: functional; method in brief: as §1
Mus musculus [22] = assay: Rotarod toxicity test in Phase-I screening was determined; Active at 30 mg/kg; type: organism-based; set-up: dose 30 mg/kg; conditions: in vivo; method in brief: as §2
Mus musculus [23] = assay: Anticonvulsant activity in mice, induced by maximal electroshock for Phase-I screening; Active at 300 mg/kg; type: functional, organism-based; set-up: dose 300 mg/kg; method in brief: as §2
Mus musculus [24] = assay: Anticonvulsant activity in mice(induced by maximal electroshock )after 0.5 hr of administration, for Phase-II screening; type: functional; method in brief: as §1
Mus musculus [25] = assay: Anticonvulsant activity in mice, (induced by subcutaneous administration of Metrazol.) after 0.25 hr of administration, for Phase-II screening; Inactive; type: functional, organism-based; method in brief: as §1
Mus musculus [26] = assay: Anticonvulsant activity in mice, (induced by subcutaneous administration of Metrazol.) after 1 hr (tested for rotarod test only) of administration, for Phase-II screening; type: functional; conditions: sc
Mus musculus [27] = assay: Anticonvulsant activity in mice(induced by maximal electroshock )after 1 hr (tested for rotarod test only) of administration, for Phase-II screening; type: functional

| SMILES | IC50 [3] [µM] | TD50 [5] [mg/kg] | MES (Mus musculus [11]) | scMet (Mus musculus [13]) | ED50 (Mus musculus [20]) [mg/kg] | other results |
| --- | --- | --- | --- | --- | --- | --- |
| O=C1NC(=O)C(c2ccccc2)(c2ccccc2)N1 [PHENYTOIN] | 40 |  |  |  |  | ED50 (Mus musculus [1]): 10 mg/kg; ED50 (Mus musculus [2]): inactive |
| O=C1O[C@]2(c3ccccc3)CCCCCN1C2=O | 160 | 147 |  |  |  | Rotorod (Mus musculus [4]): Active; scMet (Mus musculus [6]): Active; ED50 (Mus musculus [7]): 45 mg/kg; MES (Mus musculus [8]): Active; ED50 (Mus musculus [9]): 66 mg/kg |
| O=C1NCCCCCC1(O)c1ccccc1 (stereo not given) | > 800 | 199 | Active | Active |  | ED50 (Mus musculus [10]): 80 mg/kg; ED50 (Mus musculus [12]): 108 mg/kg; Rotorod (Mus musculus [14]): Active |
| CCOC(=O)N1CCCCC(O)(c2ccccc2)C1=O (stereo not given) | 640 | 216 | Active |  |  | ED50 (Mus musculus [10]): 84 mg/kg; scMet (Mus musculus [15]): Active; Rotorod (Mus musculus [14]): Active |
| O=C1NCCCC1(O)c1ccccc1 (stereo not given) | > 800 |  |  |  |  | Rotorod (Mus musculus [16]): Not Active; MES (Mus musculus [17]): inactive; scMet (Mus musculus [18]): inactive |
| CCC1(c2ccccc2)OC(=O)NC1=O (stereo not given) | > 800 | 164 |  |  | 39 | scMet (Mus musculus [19]): Active; ED50 (Mus musculus [21]): 86 mg/kg; Rotorod (Mus musculus [22]): Active; MES (Mus musculus [23]): Active |
| CN1CCCC(O)(c2ccccc2)C1=O (stereo not given) | > 800 | ~350 | Active | Active | 128 | ED50 (Mus musculus [24]): 84 mg/kg; Rotorod (Mus musculus [16]): Not Active |
| CCOC(=O)N1CCCC(OC)(c2ccccc2)C1=O (stereo not given) | 590 | > 300 |  | Active | 124 | ED50 (Mus musculus [24]): 225 mg/kg; MES (Mus musculus [23]): Active; Rotorod (Mus musculus [16]): Not Active |
| NC(=O)N1c2ccccc2C=Cc2ccccc21 [CARBAMAZEPINE] | 131 |  |  |  |  | ED50 (Mus musculus [10]): 9 mg/kg; ED50 (Mus musculus [25]): inactive |
| CCC1(c2ccccc2)OC(=O)N(C)C1=O (stereo not given) | 500 | 504 |  |  | 45 | scMet (Mus musculus [19]): Active; ED50 (Mus musculus [24]): 124 mg/kg; Rotorod (Mus musculus [22]): Active; MES (Mus musculus [23]): Active |
| O=C1NCCCCC1(O)c1ccccc1 (stereo not given) | > 800 | 210 | Active | Active |  | ED50 (Mus musculus [10]): 63 mg/kg; ED50 (Mus musculus [12]): 74 mg/kg; Rotorod (Mus musculus [14]): Active |
| COC1(c2ccccc2)CCCNC1=O (stereo not given) | > 800 | 239 | Active | Active | 50 | ED50 (Mus musculus [24]): 120 mg/kg; Rotorod (Mus musculus [14]): Active |
| O=C1O[C@@]2(c3ccccc3)CCCCN1C2=O | 380 |  |  | Active |  | Rotorod (Mus musculus [16]): Not Active; MES (Mus musculus [17]): inactive |
| CN1C(=O)OC(C)(C)C1=O [TRIMETHADIONE] | > 1000 | 819 |  |  |  | ED50 (Mus musculus [26]): 300 mg/kg; ED50 (Mus musculus [27]): 627 mg/kg |

Source: ChEMBL document CHEMBL1124013, “Anticonvulsant activities of phenyl-substituted bicyclic 2,4-oxazolidinediones and monocyclic models. Comparison with binding to the neuronal voltage-dependent sodium channel” (J Med Chem, 1988)
